Data on nine molecules can be found in ChEMBL document CHEMBL3259551, “Novel delta opioid receptor agonists with oxazatricyclodecane structure” (ACS Med Chem Lett, 2014).

Molecules are shown by their SMILES. pEC50, pKi: −log10 of the molar value.

In series [1] the target is Mu-type opioid receptor (Mus musculus, UniProt P42866). Description: Displacement of [3H]DAMGO from mu opioid receptor in mouse whole brain […] membrane. The series is classed as tissue-based. The procedure, abridged: (§1)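 Competitive binding run in duplicate. MOR used [3H]DAMGO and DOR used [3H]DPDPE, both on mouse whole-brain membranes without cerebellum. KOR used [3H]U-69,593 on guinea pig cerebellum membranes.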
Mu-type opioid receptor (Mus musculus, UniProt P42866), sequence (P42866 whole entry): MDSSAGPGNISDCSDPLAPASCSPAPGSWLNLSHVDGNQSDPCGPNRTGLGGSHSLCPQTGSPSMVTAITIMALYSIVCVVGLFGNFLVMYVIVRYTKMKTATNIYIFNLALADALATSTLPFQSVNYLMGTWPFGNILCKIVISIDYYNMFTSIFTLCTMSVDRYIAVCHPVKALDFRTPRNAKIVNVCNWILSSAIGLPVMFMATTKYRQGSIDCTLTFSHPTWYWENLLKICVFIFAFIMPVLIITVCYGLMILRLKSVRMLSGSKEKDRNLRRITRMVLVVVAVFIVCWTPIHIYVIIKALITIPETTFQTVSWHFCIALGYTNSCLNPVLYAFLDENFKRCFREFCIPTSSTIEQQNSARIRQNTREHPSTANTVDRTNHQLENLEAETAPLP
For orientation: Displacement assays read how much labelled ligand stays bound in the presence of the test substance.

Series [2] has as its target Delta-type opioid receptor (Mus musculus, UniProt P32300). Briefly: Displacement of [3H]DPDPE from delta opioid receptor in mouse whole brain […] membrane. The series is classed as tissue-based. Put shortly:
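Competitive binding run in duplicate. MOR used [3H]DAMGO and DOR used [3H]DPDPE, both on mouse whole-brain membranes without cerebellum.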

The target in series [3] is Kappa-type opioid receptor (Cavia porcellus, UniProt P41144). Briefly: Displacement of [3H]U69593 from kappa opioid receptor in guinea pig cerebellum membrane. Put shortly: as §1
Kappa-type opioid receptor (Cavia porcellus, UniProt P41144), sequence (P41144 whole entry): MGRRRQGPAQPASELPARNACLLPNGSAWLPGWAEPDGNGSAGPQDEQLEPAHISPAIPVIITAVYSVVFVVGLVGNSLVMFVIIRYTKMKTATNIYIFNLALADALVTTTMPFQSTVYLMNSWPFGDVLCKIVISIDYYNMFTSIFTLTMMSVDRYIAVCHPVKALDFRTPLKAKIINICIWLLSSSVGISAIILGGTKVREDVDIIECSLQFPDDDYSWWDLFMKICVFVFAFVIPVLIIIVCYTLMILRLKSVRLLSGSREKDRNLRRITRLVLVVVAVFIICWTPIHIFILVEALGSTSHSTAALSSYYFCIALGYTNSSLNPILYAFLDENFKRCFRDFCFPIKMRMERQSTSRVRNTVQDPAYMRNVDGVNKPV
Series [4] is filed under the species Mus musculus. Briefly: Selectivity ratio of Ki for mouse mu opioid receptor to Ki for mouse delta opioid receptor.
Series [5] is described as follows: Selectivity ratio of Ki for guinea pig kappa opioid receptor to Ki for mouse delta opioid receptor.
Series [6] deals with T1, Mu-type opioid receptor (Homo sapiens, UniProt P35372). Description: Agonist activity at human mu opioid receptor expressed in CHO cells assessed as [35S]-GTP[gammaS] binding. The format is cell-based. Put shortly:
(§2)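 Human MOR, DOR or KOR expressed in CHO cells; [35S]GTPγS binding run in duplicate. Emax is the % of the response to DAMDO for MOR, SNC80 for DOR and U-69,593 for KOR.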
(Binding of GTPγS marks nucleotide exchange on a G protein.)

The target in series [7] is T1, Mu-type opioid receptor. Description: Agonist activity at human mu opioid receptor expressed in CHO cells assessed as [35S]-GTP[gammaS] binding relative to DAMDO. The format is cell-based. The procedure, abridged: as §2
In series [8] the target is T2, Delta-type opioid receptor (Homo sapiens, UniProt P41143). Description: Agonist activity at human delta opioid receptor expressed in CHO cells assessed as [35S]-GTP[gammaS] binding. The format is functional, cell-based. Put shortly:
as §2

The target of series [9] is T2, Delta-type opioid receptor. Description: Agonist activity at human delta opioid receptor expressed in CHO cells assessed as [35S]-GTP[gammaS] binding relative to SNC80. The format is functional, cell-based. The procedure, abridged:
as §2

Series [10] deals with T1, Mu-type opioid receptor. Description: Agonist activity at human mu opioid receptor expressed in HEK293 cells by CellKey method. The format is cell-based. Put shortly:
(§3)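 Label-free CellKey impedance biosensor readout of receptor activity in HEK293 cells expressing human MOR, DOR or KOR, run in duplicate.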

Series [11] addresses T1, Mu-type opioid receptor. Briefly: Agonist activity at human mu opioid receptor expressed in HEK293 cells by CellKey method relative to DAMDO. The series is classed as cell-based.
Series [12] deals with T2, Delta-type opioid receptor. Briefly: Agonist activity at human delta opioid receptor expressed in HEK293 cells by CellKey method. The series is classed as cell-based. The procedure, abridged:
(§4)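 Label-free CellKey impedance biosensor readout of receptor activity in HEK293 cells expressing human MOR, DOR or KOR, run in duplicate. Emax is the % of the response to DAMGO for MOR, SNC80 for DOR and (−)-U-50,488H for KOR.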

Series [13] concerns the target T2, Delta-type opioid receptor. Description: Agonist activity at human delta opioid receptor expressed in HEK293 cells by CellKey method relative to SNC80. The series is classed as cell-based. The procedure, abridged:
as §4

The target in series [14] is T3, Kappa-type opioid receptor (Homo sapiens, UniProt P41145). Briefly: Agonist activity at human kappa opioid receptor expressed in HEK293 cells by CellKey method. The format is cell-based. Put shortly: as §3
T3 sequence (P41145 whole entry): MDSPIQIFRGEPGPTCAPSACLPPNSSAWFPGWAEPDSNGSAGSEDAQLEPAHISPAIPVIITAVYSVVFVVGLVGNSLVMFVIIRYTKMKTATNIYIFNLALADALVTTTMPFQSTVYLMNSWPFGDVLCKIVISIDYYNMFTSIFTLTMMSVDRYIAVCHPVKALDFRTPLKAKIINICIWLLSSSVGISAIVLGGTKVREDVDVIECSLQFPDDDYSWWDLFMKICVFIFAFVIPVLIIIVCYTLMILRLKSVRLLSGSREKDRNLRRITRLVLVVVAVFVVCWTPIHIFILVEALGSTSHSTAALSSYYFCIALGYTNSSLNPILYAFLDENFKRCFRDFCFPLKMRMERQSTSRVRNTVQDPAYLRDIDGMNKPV
Series [15] addresses T3, Kappa-type opioid receptor. Briefly: Agonist activity at human kappa opioid receptor expressed in HEK293 cells by CellKey method relative to (-)U50488H. The series is classed as cell-based. The procedure, abridged:
as §4

The target in series [16] is T3, Kappa-type opioid receptor. Description: Agonist activity at human kappa opioid receptor expressed in CHO cells assessed as [35S]-GTP[gammaS] binding. The format is functional, cell-based. Put shortly:
as §2

The target of series [17] is T3, Kappa-type opioid receptor. Briefly: Agonist activity at human kappa opioid receptor expressed in CHO cells assessed as [35S]-GTP[gammaS] binding relative to U69593. The series is classed as functional, cell-based. The procedure, abridged: as §2
The test system of series [18] is Mus musculus. Description: Analgesic activity in sc dosed mouse assessed as inhibition of acetic acid-induced writhing treated after 15 mins of acetic acid-challenge. The format is functional. Put shortly: (§5)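 Mice dosed subcutaneously, then scored in the acetic acid writhing test and watched for convulsive behaviour. […] taken from the dose–response. Antagonist reversal tested with NTI, β-FNA or nor-BNI. Groups compared against saline-treated mice by one-way ANOVA with Bonferroni's test.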
In general terms: An intraperitoneal irritant provokes the stretching counted in writhing tests.

The subject of series [19] is Mus musculus. Briefly: Toxicity in mouse assessed as induction of convulsion at 1 to 10 mg/kg, sc. The format is organism-based. On the set-up: dose 1-10 mg/kg, route subcutaneous. Particulars: in vivo. The procedure, abridged:
as §5

Delta-type opioid receptor (Mus musculus, UniProt P32300), sequence (P32300 whole entry): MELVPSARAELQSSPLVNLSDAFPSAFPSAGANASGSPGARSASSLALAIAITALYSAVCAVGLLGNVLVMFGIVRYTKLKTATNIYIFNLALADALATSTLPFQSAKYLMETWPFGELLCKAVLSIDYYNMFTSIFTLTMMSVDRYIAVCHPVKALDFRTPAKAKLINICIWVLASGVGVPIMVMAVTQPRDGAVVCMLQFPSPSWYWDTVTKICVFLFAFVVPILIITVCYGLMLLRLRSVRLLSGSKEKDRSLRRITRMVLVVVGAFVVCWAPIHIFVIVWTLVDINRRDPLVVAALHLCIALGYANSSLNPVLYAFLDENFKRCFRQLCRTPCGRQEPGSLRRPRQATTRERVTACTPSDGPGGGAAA
T2 sequence (P41143 whole entry): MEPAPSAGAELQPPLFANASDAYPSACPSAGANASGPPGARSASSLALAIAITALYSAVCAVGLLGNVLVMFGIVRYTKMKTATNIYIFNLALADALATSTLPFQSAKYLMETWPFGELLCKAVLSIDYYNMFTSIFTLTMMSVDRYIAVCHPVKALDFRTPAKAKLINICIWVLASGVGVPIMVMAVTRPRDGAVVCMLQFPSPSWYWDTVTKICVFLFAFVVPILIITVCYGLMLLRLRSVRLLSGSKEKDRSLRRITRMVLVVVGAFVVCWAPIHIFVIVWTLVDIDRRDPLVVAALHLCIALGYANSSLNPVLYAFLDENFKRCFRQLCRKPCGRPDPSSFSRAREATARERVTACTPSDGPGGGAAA
T1 sequence (P35372 whole entry): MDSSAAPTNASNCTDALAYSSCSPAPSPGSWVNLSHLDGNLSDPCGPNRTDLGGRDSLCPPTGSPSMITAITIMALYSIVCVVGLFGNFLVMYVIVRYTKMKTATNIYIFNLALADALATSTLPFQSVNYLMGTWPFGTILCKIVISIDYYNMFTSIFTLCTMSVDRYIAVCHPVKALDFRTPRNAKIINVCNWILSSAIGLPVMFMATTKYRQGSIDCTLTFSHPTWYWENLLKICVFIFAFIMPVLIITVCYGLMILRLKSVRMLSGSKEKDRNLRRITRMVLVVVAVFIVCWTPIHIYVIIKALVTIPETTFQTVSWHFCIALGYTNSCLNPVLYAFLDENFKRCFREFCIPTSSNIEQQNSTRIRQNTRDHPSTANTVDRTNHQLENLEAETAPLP

Take `O=C1[C@H]2O[C@@]34CC[C@@]5(OCOc6c(O)ccc7c6[C@@]3(CCN(CCc3ccccc3)[C@@H]4C7)[C@H]25)N1Cc1ccccc1`: the pKi – broadly, the Ki on a negative log10 scale, so that one unit is a factor of ten – is 7.34 in [1], 8.59 in series [2] and 6.23 in series [3]. Also, the results for the Ratio Ki in [4] and in [5] were 17.7 and 227, respectively. The pEC50 – broadly, the negative decadic logarithm of the EC50, by convention in mol/L – is 8.64 in series [6]; 8.04 in series [8]; 6.19 in series [10]; 7.69 in [12]; 4.90 in [14]. For the same molecule, the maximal response (Emax) – broadly, the size of the effect at its maximum, as opposed to the concentration needed – came to 83% in series [7]; 115% in [9]; 40.2% in series [11]; 108% in series [13]; 22.6% in series [15].
Regarding `O=C1[C@H]2O[C@@]34CC[C@@]5(OCOc6c(O)ccc7c6[C@@]3(CCN(CC3CC3)[C@@H]4C7)[C@H]25)N1c1ccccc1`, the pKi is 8.34 in series [1], 9.27 in series [2] and 8.77 in [3]. Also, the Ratio Ki in [4] came out at 8.6; in [5] it was 3.2. For the same molecule, the negative logarithm of the EC50 (pEC50) was 8.05 in [6]; 9.01 in [8]; 8.19 in series [16]; 8.92 in series [10]; 9.41 in series [12]; 8.92 in [14]. For the same molecule, the Emax in series [7] worked out at 25.6%; in [9] it was 118%; in series [17], 42.9%; in series [11], 8.8%; in [13], 123%; in series [15], 80.4%.
In the case of `O=C1[C@H]2O[C@@]34CC[C@@]5(OCOc6c(O)ccc7c6[C@@]3(CCN(CC3CC3)[C@@H]4C7)[C@H]25)N1CCc1ccccc1`, the pKi was 8.76 in series [1], 8.94 in series [2] and 8.71 in series [3]. In addition, the Ratio Ki in series [4] is 1.5; in series [5], 1.7. The pEC50 in series [6] is 8.68; in series [8], 9.39; in series [16], 8.41; in series [10] it was 8.28; in series [12], 9.21; in series [14], 8.62. For the same molecule, the Emax is 19.7% in series [7]; 103% in series [9]; 51.2% in [17]; 4.8% in series [11]; 90.6% in series [13]; 75.8% in [15].
On to `CN1CC[C@@]23c4c5ccc(O)c4OCO[C@]46CC[C@@]2(O[C@H](C(=O)N4Cc2ccccc2)[C@H]63)[C@H]1C5`, for which the results for the pKi in series [1], in series [2] and in series [3] were 7.63, 8.71 and 6.70, respectively. The Ratio Ki in series [4] was determined as 12; in [5], 103. For the same molecule, the pEC50 is 6.95 in series [6]; 7.96 in series [8]; 6.32 in series [16]; 5.87 in [10]; 6.85 in series [12]; 6.51 in [14]. The Emax in [7] was found to be 110%; in [9], 112%; in series [17], 83.6%; in series [11] it was 36.1%; in series [13], 138%; in [15], 79.2%. Further, the inhibition entry in series [18] was “Dose-dependent effect”. The 50% effective dose (ED50) (as a rule, the dose at which the effect has come halfway, by size or by number of responders) in series [18] (0.25 h) was found to be 5.26 mg/kg. Besides, in series [19], the Activity result was “Non-toxic”.
As to `C=CCN1CC[C@@]23c4c5ccc(O)c4OCO[C@]46CC[C@@]2(O[C@H](C(=O)N4Cc2ccccc2)[C@H]63)[C@H]1C5`, the pKi in series [1] was 7.16; in [2], 8.91; in [3], 7.25. Also, the Ratio Ki in [4] was 55.8; in [5], 46.2. Further, the pEC50 was 8.57 in [6]; 8.19 in series [8]; 6.64 in series [16]; 8.29 in [10]; 8.70 in series [12]. Also, the Emax in series [7] came out at 5.4%; in series [9], 94.6%; in series [17], 74%; in [11], 11.3%; in series [13], 77.2%.
For the molecule `C=CCN1C[C@H](C)N([C@H](c2ccc(C(=O)N(CC)CC)cc2)c2cccc(OC)c2)C[C@H]1C` [SNC-80], the negative-log Ki (pKi) in [1] is 6.16; in series [3] it was under 6.00. Moreover, the maximal effect (Emax) in [11] is 6.8%; in series [15], 5.9%.
Consider `O=C1[C@H]2O[C@@]34CC[C@@]5(OCOc6c(O)ccc7c6[C@@]3(CCN(CC3CC3)[C@@H]4C7)[C@H]25)N1Cc1ccccc1`, for which the pKi in series [1] is 8.50; in series [2] it was 9.50; in series [3] it was 8.29. Besides, the results for the Ratio Ki in [4] and in series [5] were 10 and 16.4, respectively. Also, the pEC50 in series [6] is 8.55; in series [8] it was 8.96; in [16], 7.09; in series [10], 8.74; in [12] it was 8.81; in series [14], 7.40. The maximal response (Emax) came to 13.7% in [7]; 92.8% in [9]; 69.1% in series [17]; 9.6% in series [11]; 88.7% in series [13]; 50.5% in [15].
For `COc1ccc2c(c1O)[C@]13CCN(CC4CC4)[C@H](C2)[C@]12CC[C@]1(O)[C@H]3[C@H](O2)C(=O)N1Cc1ccccc1`, the pKi was 7.32 in series [1], 6.76 in series [2] and 6.61 in series [3]. Besides, the Ratio Ki in series [4] amounted to 0.27; in series [5], 1.4.
Regarding `CC(C)CN1CC[C@@]23c4c5ccc(O)c4OCO[C@]46CC[C@@]2(O[C@H](C(=O)N4Cc2ccccc2)[C@H]63)[C@H]1C5`, the pKi in [1] was 6.73; in series [2] it was 8.15; in [3], 6.92. Moreover, the values for the Ratio Ki in [4] and in [5] were 26.6 and 17, respectively. In addition, the negative logarithm of the EC50 (pEC50) in series [6] was 6.65; in series [8] it was 7.81; in series [16], 6.12; in series [10], 6.40; in series [12], 6.85; in series [14], 6.48. In addition, the Emax was 8.4% in series [7]; 96.4% in series [9]; 65.6% in series [17]; 12.2% in series [11]; 130% in series [13]; 57.9% in [15].
